Reference: PMC9394215 (Journal for Immunotherapy of Cancer, 2022)

Key:
NTPDase3 = target: T1, NTPDase3 (Homo sapiens, UniProt O75355); assay: Malachite green assay, NTPDase3 in COS-7 cell membranes; format: biochemical
T1 sequence (O75355 1-529): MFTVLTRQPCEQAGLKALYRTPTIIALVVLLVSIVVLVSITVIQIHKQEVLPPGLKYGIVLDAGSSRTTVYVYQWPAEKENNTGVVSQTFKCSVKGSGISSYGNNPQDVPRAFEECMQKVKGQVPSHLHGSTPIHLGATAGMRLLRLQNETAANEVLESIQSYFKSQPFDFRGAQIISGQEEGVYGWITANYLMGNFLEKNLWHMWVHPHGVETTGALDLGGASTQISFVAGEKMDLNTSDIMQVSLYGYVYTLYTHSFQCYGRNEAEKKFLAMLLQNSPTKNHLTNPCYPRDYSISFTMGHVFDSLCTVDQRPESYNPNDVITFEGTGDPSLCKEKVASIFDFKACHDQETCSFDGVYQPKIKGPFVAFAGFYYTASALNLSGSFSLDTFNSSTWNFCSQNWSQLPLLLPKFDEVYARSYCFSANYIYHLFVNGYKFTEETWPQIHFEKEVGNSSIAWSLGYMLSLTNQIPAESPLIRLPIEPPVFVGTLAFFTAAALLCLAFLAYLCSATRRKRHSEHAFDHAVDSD
Procedure, shortened: (§1)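 Human NTPDase2, -3 or -8 was expressed in COS-7 membranes (ca. 100 ng protein, adjusted for 10–20% substrate conversion). Enzyme was preincubated 5 min at 37°C with test compound (50 µM single point, or 0.1–300 µM for curves). It was then incubated 15 min at 37°C with 100 µM ATP in HEPES/CaCl2/MgCl2, pH 7.4, ≤2% DMSO. Malachite green absorbance at 600 nm was corrected by a denatured-enzyme blank; n=3.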

NTPDase8 = target: T2, NTPDase8 (Homo sapiens, UniProt Q5MY95); assay: Malachite green assay, NTPDase8 in COS-7 cell membranes; format: biochemical
T2 sequence (Q5MY95 1-495): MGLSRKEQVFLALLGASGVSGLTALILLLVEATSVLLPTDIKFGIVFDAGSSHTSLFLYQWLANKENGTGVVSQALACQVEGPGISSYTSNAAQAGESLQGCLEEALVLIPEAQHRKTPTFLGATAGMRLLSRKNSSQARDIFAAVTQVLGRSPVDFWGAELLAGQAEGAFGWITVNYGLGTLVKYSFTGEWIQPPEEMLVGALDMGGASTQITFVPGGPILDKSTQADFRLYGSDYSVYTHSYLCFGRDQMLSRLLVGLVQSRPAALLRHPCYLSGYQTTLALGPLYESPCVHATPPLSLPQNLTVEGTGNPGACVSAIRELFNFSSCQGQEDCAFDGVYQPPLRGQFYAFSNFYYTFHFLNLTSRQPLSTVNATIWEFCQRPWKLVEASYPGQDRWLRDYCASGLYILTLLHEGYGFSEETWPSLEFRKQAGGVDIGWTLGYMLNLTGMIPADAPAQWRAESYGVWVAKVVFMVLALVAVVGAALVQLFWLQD
Procedure, shortened: as §1

Membrane-bound CD73 = target: T3, Membrane-bound CD73 (Homo sapiens, UniProt P21589); assay: Membrane-bound CD73 inhibition; format: biochemical
T3 sequence (P21589 27-574): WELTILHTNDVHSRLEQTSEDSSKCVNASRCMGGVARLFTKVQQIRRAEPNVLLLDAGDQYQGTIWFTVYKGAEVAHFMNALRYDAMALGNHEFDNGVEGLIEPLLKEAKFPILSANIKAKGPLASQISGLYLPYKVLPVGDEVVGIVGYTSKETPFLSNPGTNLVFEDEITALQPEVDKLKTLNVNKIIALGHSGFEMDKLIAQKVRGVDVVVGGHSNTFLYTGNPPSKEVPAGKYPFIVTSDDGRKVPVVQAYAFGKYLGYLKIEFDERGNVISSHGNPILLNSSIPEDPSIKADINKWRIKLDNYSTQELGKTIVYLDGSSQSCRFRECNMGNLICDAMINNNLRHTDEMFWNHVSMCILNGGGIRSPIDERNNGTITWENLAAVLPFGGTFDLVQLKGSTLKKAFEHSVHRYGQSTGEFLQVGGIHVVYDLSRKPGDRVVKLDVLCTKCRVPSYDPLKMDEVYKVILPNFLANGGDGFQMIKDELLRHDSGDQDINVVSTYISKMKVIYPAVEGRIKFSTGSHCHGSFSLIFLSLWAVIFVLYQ

[1] = stated without method or reference; cited from earlier work

IC50 (NTPDase3): 22.7 ± 4 µM
IC50 (NTPDase8): 20.3 ± 1.5 µM
IC50 (Membrane-bound CD73): > 50 µM
inhibition at 50 µM (Membrane-bound CD73; read-out: % inhibition at 50 µM): 30%
Structure (SMILES): Cc1cc(Nc2ncc(Cl)c(Nc3ccccc3S(=O)(=O)C(C)C)n2)c(OC(C)C)cc1C1CCNCC1 [ceritinib, Ceritinib]
pKb of the piperidine nitrogen [1]: ~10
